This passage reports ED50 and IC50 results from ChEMBL document CHEMBL1125659, “Optical isomers of rocastine and close analogues: synthesis and H1 antihistaminic activity of its enantiomers and their structural relationship to the classical antihistamines” (J Med Chem, 1991).

The test system of test [1] is Cavia porcellus. The test is described as follows: Protection against histamine-induced lethality in guinea pig at 1 hr pretreatment time upon peroral administration. Particulars: po. It is filed as functional. The method in brief:
(§1)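 Female English short-hair guinea pigs (250–500 g), fasted overnight, dosed orally by gavage at set times before intravenous histamine challenge (1.2 mg/kg). Survival at 24 h postchallenge scored as protection. Groups of 5–10 animals per treatment; ED50 by Litchfield–Wilcoxon or computer probit analysis.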

In test [2] the target is T1, Histamine H1 receptor (Cavia porcellus, UniProt P31389). The test is described as follows: Inhibition of [3H]mepyramine binding to the Histamine H1 receptor in guinea pig cortex. It is filed as tissue-based. The method in brief: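 Cerebral cortex from female Dunkin-Hartley guinea pigs (200–500 g) homogenized in cold 50 mM Na/K phosphate pH 7.5, washed by three 48000g 4 °C spins, used fresh same day. Six concentrations in triplicate; IC50 by linear/nonlinear curve fitting.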

Test [3] has as its system Cavia porcellus. Description: Protection against histamine-induced lethality in guinea pig at 24 hr pretreatment time upon peroral administration. Format: functional. Particulars: po. The method in brief: as §1
In test [4] the test system is Cavia porcellus. Description: Protection against histamine-induced lethality in guinea pig at 6 hr pretreatment time upon peroral administration. It is filed as functional. To be noted: po. The method in brief:
as §1

Test [5] addresses T1, Histamine H1 receptor. Description: Inhibition of [3H]mepyramine binding to the histamine receptor in guinea pig cortex. It is filed as tissue-based. The gist of the method:
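Cerebral cortex from female Dunkin-Hartley guinea pigs (200–500 g) homogenized in cold 50 mM Na/K phosphate pH 7.5, washed by three 48000g 4 °C spins, used fresh same day. [3H]mepyramine (15 nM stock, 23 Ci/mmol) incubated with membranes 20 min at 25 °C; filtration, scintillation counting. Six concentrations in triplicate; IC50 by linear/nonlinear curve fitting.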

Test [6] concerns Cavia porcellus. The test is described as follows: Protection against histamine-induced lethality in guinea pig at 24 hr pretreatment time upon peroral administration. To be noted: po. It is filed as functional. The method in brief:
as §1

T1 sequence (P31389 whole entry): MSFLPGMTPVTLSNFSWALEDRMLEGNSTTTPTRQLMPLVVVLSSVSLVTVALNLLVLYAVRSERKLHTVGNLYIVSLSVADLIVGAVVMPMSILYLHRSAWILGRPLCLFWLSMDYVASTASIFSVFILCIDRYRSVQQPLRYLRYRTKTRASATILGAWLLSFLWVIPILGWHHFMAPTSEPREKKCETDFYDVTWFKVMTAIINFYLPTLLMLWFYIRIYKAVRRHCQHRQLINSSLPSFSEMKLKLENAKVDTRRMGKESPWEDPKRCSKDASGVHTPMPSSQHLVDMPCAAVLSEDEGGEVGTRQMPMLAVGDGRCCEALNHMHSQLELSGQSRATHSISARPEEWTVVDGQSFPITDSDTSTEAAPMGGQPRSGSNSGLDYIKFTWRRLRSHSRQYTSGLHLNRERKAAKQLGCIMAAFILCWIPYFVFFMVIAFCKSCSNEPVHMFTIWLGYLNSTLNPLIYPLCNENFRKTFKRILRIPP

As for `CN(C)CCC(c1ccc(Cl)cc1)c1ccc(Cl)cn1` (configuration not stated), the ED50 in test [1] is above 10 mg/kg. For the same compound, the half-inhibitory concentration (IC50) in test [2] was 430 nM.

Regarding `CN(C)CC[C@H]1CN(C)C(=S)c2cccnc2O1`, in test [1], the 50% effective dose (ED50) came out at 23 mg/kg. In test [2], this compound displayed an IC50 of 21000 nM.

Regarding `CN(C)CC[C@H]1CN(C)C(=S)c2cc(Cl)cnc2O1`, in test [1], the 50% effective dose (ED50) is 66.8 mg/kg. The same compound displayed an IC50 in test [2] of 11900 nM.

With `CN1C[C@@H](CCN2CCC2)Oc2ncc(Cl)cc2C1=S`, the ED50 stood at 0.0054 mg/kg in test [1], 0.21 mg/kg in test [3] and 0.0078 mg/kg in test [4]. Moreover, the half-inhibitory concentration (IC50) in test [5] amounted to 0.26 nM.

On to `CN(C)CC[C@@H]1CN(C)C(=S)c2cc(Cl)cnc2O1`, for which the 50% effective dose (ED50) came to 0.013 mg/kg in test [1], 58 mg/kg in test [6] and 0.15 mg/kg in test [4]. In addition, the IC50 in test [5] turned out to be 1.9 nM.

With `CN(C)CC[C@@H]1CN(C)C(=S)c2cccnc2O1`, the ED50 in test [1] came to 0.07 mg/kg; in test [4], 2.96 mg/kg. The same compound displayed an IC50 in test [5] of 30 nM.

With `CN(C)CCC(c1ccc(Cl)cc1)c1ccccn1` (configuration not stated) [CHLORPHENIRAMINE], in test [1], the ED50 amounted to 0.18 mg/kg.

As to `CN(C)CCC(c1ccccn1)c1ccc(Cl)cn1` (configuration not stated), the 50% effective dose (ED50) in test [1] came out at 0.009 mg/kg. In addition, in test [2], the IC50 came out at 24 nM.

Take `CN1C[C@H](CCN2CCC2)Oc2ncc(Cl)cc2C1=S`: in test [1], the 50% effective dose (ED50) was 8.28 mg/kg. In test [2], this compound displayed an IC50 of 870 nM.

By ED50 is commonly meant the midpoint of the dose-response relation. The term IC50 denotes the concentration that gives 50% inhibition. High values mean lower potency, low ones higher potency.
